Test results from ChEMBL document CHEMBL1154352, “Toll-like receptor 7 selective synthetic oligoribonucleotide agonists: synthesis and structure-activity relationship studies” (J Med Chem, 2009).
The source made the active and inactive calls. The calls are words filed in the database; no cut-off is given here.

Columns and labels:
Splenocyte [1] = assay: Immunomodulatory activity in C57BL/6 mouse splenocytes bearing TLR7 receptor assessed as IL12 release at 100 ug/ml after 24 hrs by ELISA; assay type: functional, cell-based
Method in brief: (§1)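 C57BL/6 splenocytes in RPMI 1640 with 10% FBS, penicillin/streptomycin, 2 mM L-glutamine, plated at 5 × 10^6 cells/mL; compounds in PBS added, 37 °C for 24 h. Supernatant IL-12 and IL-6 by ELISA; representative of three independent experiments.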

[2] = Metabolic stability in human serum assessed as full length product remaining after 10 mins by HPLC; assay type: ADME, cell-free; details: read-out: Stability
Method in brief: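 About 0.5 A260 units compound in 1% human serum in PBS, 37 °C; aliquot taken at 10 min, analysed by anion-exchange HPLC for percent intact full-length product.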

PBMC = assay: Immunomodulatory activity in human PBMC assessed as induction of TNFalpha at 100 ug/ml after 24 hrs; assay type: functional, cell-based
Method in brief: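 Human PBMCs plated at 5 × 10^6 cells/mL; compounds dissolved in PBS added at various concentrations, 37 °C for 24 h. Supernatant cytokines/chemokines quantified with human Luminex multiplex kit.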

[3] = target: T1, Toll-like receptor 8 (Homo sapiens) (UniProt Q9NR97); assay: Activation of human TLR8 expressed in HEK293XL assessed as fold induction of NF-kappaB activity at 50 ug/ml after 18 hrs by reporter gene assay relative to control
T1 sequence (whole entry): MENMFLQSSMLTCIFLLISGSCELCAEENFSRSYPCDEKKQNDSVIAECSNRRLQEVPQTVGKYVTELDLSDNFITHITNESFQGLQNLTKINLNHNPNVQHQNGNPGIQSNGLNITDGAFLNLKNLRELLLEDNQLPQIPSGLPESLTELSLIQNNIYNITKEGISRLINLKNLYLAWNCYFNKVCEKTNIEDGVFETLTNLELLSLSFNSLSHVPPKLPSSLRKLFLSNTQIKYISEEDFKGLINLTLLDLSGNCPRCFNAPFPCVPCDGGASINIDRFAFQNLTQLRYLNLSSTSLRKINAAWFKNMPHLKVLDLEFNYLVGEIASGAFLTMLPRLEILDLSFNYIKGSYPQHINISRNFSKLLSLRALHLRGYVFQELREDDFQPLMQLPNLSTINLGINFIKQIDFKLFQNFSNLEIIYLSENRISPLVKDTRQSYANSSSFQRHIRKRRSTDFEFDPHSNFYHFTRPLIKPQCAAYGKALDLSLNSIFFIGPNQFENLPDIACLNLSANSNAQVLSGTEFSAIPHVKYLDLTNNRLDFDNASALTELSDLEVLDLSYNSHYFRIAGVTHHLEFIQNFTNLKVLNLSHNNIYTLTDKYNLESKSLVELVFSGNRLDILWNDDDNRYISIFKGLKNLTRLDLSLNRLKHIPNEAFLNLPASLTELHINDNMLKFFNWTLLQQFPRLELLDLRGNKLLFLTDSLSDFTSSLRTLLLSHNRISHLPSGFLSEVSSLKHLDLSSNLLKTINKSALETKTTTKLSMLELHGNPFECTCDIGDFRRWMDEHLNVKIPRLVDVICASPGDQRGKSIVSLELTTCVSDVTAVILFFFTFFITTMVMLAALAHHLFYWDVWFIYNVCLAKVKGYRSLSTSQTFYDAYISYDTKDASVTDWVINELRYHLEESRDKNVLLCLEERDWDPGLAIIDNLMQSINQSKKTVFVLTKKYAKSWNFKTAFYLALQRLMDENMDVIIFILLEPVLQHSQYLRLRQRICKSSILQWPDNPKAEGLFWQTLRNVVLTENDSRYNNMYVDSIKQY
Method in brief: (§2)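 HEK293 cells stably expressing human TLR7 or TLR8, transiently transfected with SEAP reporter plasmid; medium replaced, SIMRA compounds added, 18 h incubation. Supernatant SEAP measured by QuantiBlue; expressed as fold increase in NF-κB activity over PBS control. Tabulated data at 50 μg/mL, representative of three independent experiments.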

[4] = target: T2, Toll-like receptor 7 (Homo sapiens) (UniProt Q9NYK1); assay: Activation of human TLR7 expressed in HEK293XL assessed as fold induction of NF-kappaB activity at 50 ug/ml after 18 hrs by reporter gene assay relative to control; method in brief: as §2
T2 sequence (whole entry): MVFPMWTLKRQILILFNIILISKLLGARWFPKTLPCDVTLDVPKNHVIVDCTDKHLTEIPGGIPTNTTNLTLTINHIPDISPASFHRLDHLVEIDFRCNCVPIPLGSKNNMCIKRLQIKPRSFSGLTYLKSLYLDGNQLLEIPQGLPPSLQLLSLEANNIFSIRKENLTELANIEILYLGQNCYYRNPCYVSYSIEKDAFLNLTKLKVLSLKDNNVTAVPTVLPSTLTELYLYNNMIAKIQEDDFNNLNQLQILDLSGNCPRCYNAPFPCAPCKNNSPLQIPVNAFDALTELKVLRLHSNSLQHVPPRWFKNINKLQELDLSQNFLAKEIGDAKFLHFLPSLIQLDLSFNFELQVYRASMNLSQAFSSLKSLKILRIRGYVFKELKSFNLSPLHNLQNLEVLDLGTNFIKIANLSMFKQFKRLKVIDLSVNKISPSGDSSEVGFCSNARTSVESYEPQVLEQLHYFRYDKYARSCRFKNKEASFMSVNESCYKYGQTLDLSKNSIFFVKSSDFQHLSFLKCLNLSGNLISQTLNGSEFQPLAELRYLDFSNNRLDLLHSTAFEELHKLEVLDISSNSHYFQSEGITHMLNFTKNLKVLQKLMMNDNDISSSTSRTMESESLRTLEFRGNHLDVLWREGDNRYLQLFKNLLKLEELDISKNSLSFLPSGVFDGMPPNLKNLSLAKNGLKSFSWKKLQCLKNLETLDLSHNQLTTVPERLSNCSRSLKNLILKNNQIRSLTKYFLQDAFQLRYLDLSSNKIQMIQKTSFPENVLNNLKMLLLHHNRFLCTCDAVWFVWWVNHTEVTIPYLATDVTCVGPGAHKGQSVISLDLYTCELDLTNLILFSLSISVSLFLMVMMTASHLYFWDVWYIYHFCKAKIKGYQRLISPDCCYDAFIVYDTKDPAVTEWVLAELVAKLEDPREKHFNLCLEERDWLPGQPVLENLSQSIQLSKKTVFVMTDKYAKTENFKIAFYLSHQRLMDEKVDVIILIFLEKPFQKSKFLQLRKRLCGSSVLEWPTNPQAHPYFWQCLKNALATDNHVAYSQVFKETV

Homo sapiens = species on record: Homo sapiens; assay: Ratio of human TLR7 activity to human TLR8 activity
Method in brief: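 TLR7/TLR8 ratio computed from fold NF-κB (SEAP reporter) activation in HEK293 cells stably expressing human TLR7 versus TLR8, compounds at 50 μg/mL, 18 h exposure; representative of three independent experiments.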

Splenocyte [5] = assay: Immunomodulatory activity in C57BL/6 mouse splenocytes bearing TLR7 receptor assessed as IL6 release at 100 ug/ml after 24 hrs by ELISA; assay type: functional, cell-based; method in brief: as §1

| Activity (Splenocyte [1]) | remaining at 10 min [2] | fold change (FC) [3] | fold change (FC) [4] | Ratio (Homo sapiens) | Activity (Splenocyte [5]) | SMILES | Activity (PBMC) |
| --- | --- | --- | --- | --- | --- | --- | --- |
| Active | 80% | 0.3 | 20.9 | 69.7 | Active | Nc1ccn([C@@H]2O[C@H](COP(=O)(S)O[C@H]3[C@@H](O)[C@H](n4cnc5c(N)ncnc54)O[C@@H]3COP(=O)(S)O[C@H]3[C@@H](O)[C@H](n4ccc5c(=O)[nH]c(N)nc54)O[C@@H]3COP(=O)(S)O[C@H]3[C@@H](O)[C@H](n4ccc(=O)[nH]c4=O)O[C@@H]3COP(=O)(S)O[C@H]3[C@@H](O)[C@H](n4ccc(=O)[nH]c4=O)O[C@@H]3COP(=O)(S)O[C@H]3[C@@H](O)[C@H](n4cnc5c(N)ncnc54)O[C@@H]3COP(=O)(S)O[C@H]3[C@@H](O)[C@H](n4cnc5c(N)ncnc54)O[C@@H]3CO)[C@@H](OP(=O)(S)OC[C@H]3O[C@@H](n4ccc5c(=O)[nH]c(N)nc54)[C@H](O)[C@@H]3OP(=O)(S)OC[C@H]3O[C@@H](n4ccc(N)nc4=O)[C@H](O)[C@@H]3OP(=O)(S)OC[C@H]3O[C@@H](n4ccc(=O)[nH]c4=O)[C@H](O)[C@@H]3OP(=O)(S)OC[C@H]3O[C@@H](n4ccc(=O)[nH]c4=O)[C@H](O)[C@@H]3OP(=O)(S)OCC(O)COP(=O)(S)O[C@H]3[C@@H](O)[C@H](n4ccc(=O)[nH]c4=O)O[C@@H]3COP(=O)(S)O[C@H]3[C@@H](O)[C@H](n4ccc(=O)[nH]c4=O)O[C@@H]3COP(=O)(S)O[C@H]3[C@@H](O)[C@H](n4ccc(N)nc4=O)O[C@@H]3COP(=O)(S)O[C@H]3[C@@H](O)[C@H](n4ccc5c(=O)[nH]c(N)nc54)O[C@@H]3COP(=O)(S)O[C@H]3[C@@H](O)[C@H](n4ccc(N)nc4=O)O[C@@H]3COP(=O)(S)O[C@H]3[C@@H](O)[C@H](n4cnc5c(N)ncnc54)O[C@@H]3COP(=O)(S)O[C@H]3[C@@H](O)[C@H](n4ccc5c(=O)[nH]c(N)nc54)O[C@@H]3COP(=O)(S)O[C@H]3[C@@H](O)[C@H](n4ccc(=O)[nH]c4=O)O[C@@H]3COP(=O)(S)O[C@H]3[C@@H](O)[C@H](n4ccc(=O)[nH]c4=O)O[C@@H]3COP(=O)(S)O[C@H]3[C@@H](O)[C@H](n4cnc5c(N)ncnc54)O[C@@H]3COP(=O)(S)O[C@H]3[C@@H](O)[C@H](n4cnc5c(N)ncnc54)O[C@@H]3CO)[C@H]2O)c(=O)n1 (some centres undefined) | 8.8 pg/mL |
| Active | 82% | 1 | 20.1 | 20.1 | Active | Nc1ccn([C@@H]2O[C@H](COP(=O)(S)O[C@H]3[C@@H](O)[C@H](n4cnc5c(N)ncnc54)O[C@@H]3COP(=O)(S)O[C@H]3[C@@H](O)[C@H](n4cnc5c(N)ncnc54)O[C@@H]3CO)[C@@H](OP(=O)(S)OC[C@H]3O[C@@H](n4ccc(=O)[nH]c4=O)[C@H](O)[C@@H]3OP(=O)(S)OC[C@H]3O[C@@H](n4ccc(=O)[nH]c4=O)[C@H](O)[C@@H]3OP(=O)(S)OC[C@H]3O[C@@H](n4ccc5c(=O)[nH]c(N)nc54)[C@H](O)[C@@H]3OP(=O)(S)OC[C@H]3O[C@@H](n4cnc5c(N)ncnc54)[C@H](O)[C@@H]3OP(=O)(S)OC[C@H]3O[C@@H](n4ccc5c(=O)[nH]c(N)nc54)[C@H](O)[C@@H]3OP(=O)(S)OC[C@H]3O[C@@H](n4ccc(N)nc4=O)[C@H](O)[C@@H]3OP(=O)(S)OC[C@H]3O[C@@H](n4ccc(=O)[nH]c4=O)[C@H](O)[C@@H]3OP(=O)(S)OC[C@H]3O[C@@H](n4ccc(=O)[nH]c4=O)[C@H](O)[C@@H]3OP(=O)(S)OCC(O)COP(=O)(S)O[C@H]3[C@@H](O)[C@H](n4ccc(=O)[nH]c4=O)O[C@@H]3COP(=O)(S)O[C@H]3[C@@H](O)[C@H](n4ccc(=O)[nH]c4=O)O[C@@H]3COP(=O)(S)O[C@H]3[C@@H](O)[C@H](n4ccc(N)nc4=O)O[C@@H]3COP(=O)(S)O[C@H]3[C@@H](O)[C@H](n4ccc5c(=O)[nH]c(N)nc54)O[C@@H]3COP(=O)(S)O[C@H]3[C@@H](O)[C@H](n4cnc5c(N)ncnc54)O[C@@H]3COP(=O)(S)O[C@H]3[C@@H](O)[C@H](n4ccc5c(=O)[nH]c(N)nc54)O[C@@H]3COP(=O)(S)O[C@H]3[C@@H](O)[C@H](n4ccc(=O)[nH]c4=O)O[C@@H]3COP(=O)(S)O[C@H]3[C@@H](O)[C@H](n4ccc(=O)[nH]c4=O)O[C@@H]3COP(=O)(S)O[C@H]3[C@@H](O)[C@H](n4ccc(N)nc4=O)O[C@@H]3COP(=O)(S)O[C@H]3[C@@H](O)[C@H](n4cnc5c(N)ncnc54)O[C@@H]3COP(=O)(S)O[C@H]3[C@@H](O)[C@H](n4cnc5c(N)ncnc54)O[C@@H]3CO)[C@H]2O)c(=O)n1 (some centres undefined) | 74.4 pg/mL |
